High-throughput results (PubChem BioAssay)
PLK1 kinase inh: human PLK1 kinase inhibitors, primary screen, biochemical, TR-FRET | AID 619, 2007 | recombinant PLK1 kinase, TR-FRET peptide phosphorylation | Serine/threonine-protein kinase PLK1 (Homo sapiens), P53350 | 97,000 tested, 0.53% active | inhibition, % at 10 µM;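 active = inhibition of 50% or more in the single-concentration screen; inactive = inhibition below 50%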;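 also: 0% = DMSO max control and 100% = H-89 dihydrochloride min control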
PLK1 PBD inh: Plk1 polo box domain binding inhibitors, primary screen, biochemical, fluorescence polarization; Serine/threonine-protein kinase PLK1 (Homo sapiens), P53350; Plk1 PBD phosphopeptide binding; inhibition, %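 (tested at about 20 µM)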; 97,000 tested, 0.13% active; in the data active = inhibition above about 34%, passing the limit was not always enough
PTPN22 act: LYP phosphatase activators, primary screen, biochemical, DiFMUP fluorescence, 2 µM | AID 697, 2007 | 96,000 tested, 0.11% active | recombinant LYP; 0 = plate median, 100 = signal doubled | activation, % at 2 µM;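 active = activation at 2 µM above a set limit, the mean plus 5 SD, cut at about 37% in these data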
Target sequence (Q9Y2R2 whole entry, looked up): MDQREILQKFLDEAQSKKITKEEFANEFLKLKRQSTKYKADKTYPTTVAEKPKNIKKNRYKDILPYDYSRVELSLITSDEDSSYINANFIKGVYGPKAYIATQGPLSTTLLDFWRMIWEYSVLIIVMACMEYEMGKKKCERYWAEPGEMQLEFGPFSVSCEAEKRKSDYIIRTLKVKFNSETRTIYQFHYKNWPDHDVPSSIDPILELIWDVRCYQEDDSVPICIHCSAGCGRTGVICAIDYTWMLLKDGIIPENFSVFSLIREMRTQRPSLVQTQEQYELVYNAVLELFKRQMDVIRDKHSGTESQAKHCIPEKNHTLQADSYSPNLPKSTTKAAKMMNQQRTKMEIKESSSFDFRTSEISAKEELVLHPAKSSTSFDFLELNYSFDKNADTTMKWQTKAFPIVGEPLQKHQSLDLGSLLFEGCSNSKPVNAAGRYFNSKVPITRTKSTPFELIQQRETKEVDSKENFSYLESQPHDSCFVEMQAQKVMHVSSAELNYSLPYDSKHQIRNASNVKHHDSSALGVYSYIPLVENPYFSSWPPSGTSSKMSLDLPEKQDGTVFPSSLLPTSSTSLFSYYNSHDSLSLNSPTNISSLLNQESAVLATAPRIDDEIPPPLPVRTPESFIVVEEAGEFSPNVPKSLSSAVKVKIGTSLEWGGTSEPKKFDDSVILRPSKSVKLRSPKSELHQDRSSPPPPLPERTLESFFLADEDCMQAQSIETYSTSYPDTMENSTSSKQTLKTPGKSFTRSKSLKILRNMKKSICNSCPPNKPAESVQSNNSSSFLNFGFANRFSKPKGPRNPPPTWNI
EphB4 ephrin blk: EphB4-ephrin-B2 interaction antagonists, primary screen, biochemical, TNYL-RAW peptide probe, fluorescence polarization; AID 720, 2007; EphB4 LBD / TNYL-RAW-Alexa532 peptide; 97,000 tested, 0.15% active; inhibition, % at 7 µM; Ephrin type-B receptor 4 (Homo sapiens), P54760;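 active = inhibition above the screen-wide mean inhibition plus 3 SD, cut at about 15% in these data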;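 also: 0% = DMSO wells and 100% = excess unlabeled TNYL-RAW peptide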
LYP inh 2: PTPN22 phosphatase inhibitors, primary screen, biochemical, DiFMUP fluorescence, 2 µM | 96,000 tested, 0.21% active | inhibition, % at 2 µM | Tyrosine-protein phosphatase non-receptor type 22 (Homo sapiens), Q9Y2R2 | AID 640, 2007 | recombinant LYP catalytic domain;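 active = inhibition at 2 µM at or above a set limit, the screen mean plus 3 SD, cut at about 24% in these data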;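 also: 0% = DMSO with enzyme and 100% = enzyme fully blocked by orthovanadate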
HIV Rev-RRE inh: HIV-1 Rev-RRE binding inhibitors, primary screen, biochemical, FRET, protein-RNA interaction; inhibition, % at 8 µM; 97,000 tested, 0.79% active; Rev peptide-RRE RNA binding;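 active = inhibition above the screen-wide mean plus 3 SD, cut at about 35% in these data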;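 also: 0% = median DMSO wells and 100% = median Neomycin B control wells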
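Assay system: Labelled RRE RNA duplex and labelled Rev peptide | Times: 5 min preincubation and 15 min binding, 25 °C | Detection: FRET, ex 480 nm, em 540 and 671 nm | Evaluation: % inhibition of FRET ratio versus controls | Benchmarks: DMSO wells as 0% and neomycin B wells as 100% inhibition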
Numbers without * were called inactive; [ ] = another dose, or the depositor's remark. Rows were chosen to be rich in hits. Some 1.8% of all compounds tested hit in one or more screens of this group.

Cc1cc(=O)[nH]c(-n2[nH]c3c(c2=O)CCCC3)n1 was read as PLK1 kinase inh -8.3, PLK1 PBD inh -24.5, PTPN22 act -7.4, EphB4 ephrin blk 6.0, LYP inh 2 10.0 and HIV Rev-RRE inh 25.9.
Screening Cc1cc(C)n(-c2nc3c(c(=O)n(C)c(=O)n3C)n2CC(O)COc2ccccc2C)n1 (stereo not drawn) returned PLK1 kinase inh -5.9, PLK1 PBD inh -0.9, PTPN22 act 4.9, EphB4 ephrin blk 2.4, LYP inh 2 -6.3 and HIV Rev-RRE inh 4.3.
Screening CC1=CCC2C(=O)N(CCc3c[nH]c4ccccc34)C(=O)C2C1 (stereo not drawn) returned PLK1 kinase inh -8.7, PLK1 PBD inh 12.4, PTPN22 act 6.1, EphB4 ephrin blk -1.6, LYP inh 2 -6.0 and HIV Rev-RRE inh 1.9.
CC(C)CCNC(=O)C1C2C=CC3(CN(Cc4ccccc4Cl)C(=O)C13)O2 (stereo not drawn) was read as PLK1 kinase inh -12.2, PLK1 PBD inh -10.0, PTPN22 act 3.7, EphB4 ephrin blk 2.9, LYP inh 2 -6.3 and HIV Rev-RRE inh 6.8.
O=C(NCc1ccco1)c1cccs1 was read as PLK1 kinase inh -4.1, PLK1 PBD inh 5.9, PTPN22 act -2.5, EphB4 ephrin blk -2.2, LYP inh 2 0.8 and HIV Rev-RRE inh 0.7.
Screening Cc1ccc(/C=C(\C#N)C(=O)Nc2c(C)cccc2C)s1 returned PLK1 kinase inh -5.9, PLK1 PBD inh -19.2, PTPN22 act 7.9, EphB4 ephrin blk -3.0, LYP inh 2 -9.7 and HIV Rev-RRE inh 19.2.
For Cc1ccc(N=Cc2sc(O)c3ccccc23)cc1 the results were PLK1 kinase inh -8.2, PLK1 PBD inh -70.4, PTPN22 act 1.9, EphB4 ephrin blk 2.1, LYP inh 2 -0.4 and HIV Rev-RRE inh 132.1*[fluorescence artefact?].
For Cc1noc(C(=O)N2CC3(C)CC2CC(C)(C)C3)c1Cl (stereo not drawn) the results were PLK1 kinase inh 69.8*, PLK1 PBD inh 12.0, EphB4 ephrin blk -0.2 and HIV Rev-RRE inh 2.0.
`CCCCN(CCCC)S(=O)(=O)c1ccc(NC(=O)Cc2cccs2)cc1` gave PLK1 kinase inh -33.0, PLK1 PBD inh -33.5, PTPN22 act -3.0, EphB4 ephrin blk 0.5, LYP inh 2 0.3 and HIV Rev-RRE inh 17.8.
For O=C(NCCc1ccccc1)c1ccc(Cl)nc1 the results were PLK1 kinase inh -6.9, PLK1 PBD inh 2.3, PTPN22 act 3.8, EphB4 ephrin blk -0.8, LYP inh 2 -3.3 and HIV Rev-RRE inh 7.3.
For CCOc1cc(-c2ccc(N)c(OCC)c2)ccc1N the results were PLK1 kinase inh -7.5, PLK1 PBD inh -4.8, PTPN22 act -2.1, EphB4 ephrin blk 1.3, LYP inh 2 3.7 and HIV Rev-RRE inh 84.2*.
For CCCCNC(=O)C1C2C=CC3(CN(Cc4ccccc4Cl)C(=O)C13)O2 (stereo not drawn) the results were PLK1 kinase inh -11.7, PLK1 PBD inh -6.9, PTPN22 act 2.3, EphB4 ephrin blk 16.1*, LYP inh 2 -4.2 and HIV Rev-RRE inh 12.2.
For CC(C)c1ccc2nc3sc(C(=O)N4CCc5ccccc5C4)c(N)c3cc2c1 the results were PLK1 kinase inh -26.4, PLK1 PBD inh -17.7, PTPN22 act -4.0, EphB4 ephrin blk -4.3, LYP inh 2 6.8 and HIV Rev-RRE inh 56.6*.
`COc1ccc(C(C)=O)cc1COc1ccc(-n2cnnn2)cc1` gave PLK1 kinase inh -1.7, PLK1 PBD inh 7.8, PTPN22 act -9.7, EphB4 ephrin blk 1.4, LYP inh 2 12.8 and HIV Rev-RRE inh 4.5.
Screening Cc1ccc(-c2nn(CC(=O)NCc3cc(-c4nn(C)c(=O)c5ccccc45)ccc3C)c(=O)c3ccccc23)cc1 returned PLK1 kinase inh -4.4, PLK1 PBD inh -20.8, PTPN22 act -24.5, EphB4 ephrin blk -0.4, LYP inh 2 24.9* and HIV Rev-RRE inh 4.8.
CC(=O)Nc1nc2n(n1)C(c1ccccc1)C=C(c1ccccc1)N2 (stereo not drawn) was read as PLK1 kinase inh -7.2, PLK1 PBD inh -8.0, PTPN22 act 0.4, EphB4 ephrin blk -4.5, LYP inh 2 -3.1 and HIV Rev-RRE inh 19.4.
For CCc1ccccc1NC(=O)c1ccc(CN2CCC(Cc3ccccc3)CC2)cc1 the results were PLK1 kinase inh 7.8, PLK1 PBD inh -10.0, PTPN22 act 10.5, EphB4 ephrin blk 2.3, LYP inh 2 -8.1 and HIV Rev-RRE inh 6.9.
O=C(CSCc1cccc(Cl)c1)N1CCN(Cc2ccc3c(c2)OCO3)CC1 was read as PLK1 kinase inh 5.5, PLK1 PBD inh 9.4, PTPN22 act 5.6, EphB4 ephrin blk -10.9, LYP inh 2 -4.5 and HIV Rev-RRE inh 4.3.
For CCOC(=O)c1ccc(NC(=O)CCc2nc(-c3ccc(C)cc3)no2)cc1 the results were PLK1 kinase inh 64.2*, PLK1 PBD inh -2.8, PTPN22 act 5.4, EphB4 ephrin blk 1.9, LYP inh 2 -1.9 and HIV Rev-RRE inh 17.9.
For Cc1ccc2nc(SCc3nc4c(cnn4-c4ccccc4)c(=O)[nH]3)[nH]c2c1 the results were PLK1 kinase inh 53.6*, PLK1 PBD inh 4.6, PTPN22 act 0.5, EphB4 ephrin blk -0.4, LYP inh 2 1.9 and HIV Rev-RRE inh 3.1.
Screening CCN(CC)CCNC(=O)Cn1nc(Cc2cccnc2)c2ccccc2c1=O returned PLK1 kinase inh 61.9*, PLK1 PBD inh -2.3, EphB4 ephrin blk -5.6 and HIV Rev-RRE inh 4.6.
For COc1ccc(-n2c(SC)nnc2-c2c[nH]c3ccccc23)cc1 the results were PLK1 kinase inh 54.8*, PLK1 PBD inh -30.3, EphB4 ephrin blk 1.9 and HIV Rev-RRE inh 6.0.
COc1cc(OC)c(C2N(c3ccccn3)C(=O)C3CCCN32)cc1OC (stereo not drawn) was read as PLK1 kinase inh -9.0, PLK1 PBD inh -4.4, PTPN22 act -4.8, EphB4 ephrin blk -7.3, LYP inh 2 2.6 and HIV Rev-RRE inh 2.4.
Screening CC(C)Sc1nnc(-c2c[nH]c3ccccc23)n1C returned PLK1 kinase inh 63.6*, PLK1 PBD inh -2.3, EphB4 ephrin blk -2.3 and HIV Rev-RRE inh 1.7.
For COc1ccc(N(CN2C(=O)C3C4C=CC(C4)C3C2=O)C(=O)c2ccco2)cc1 (stereo not drawn) the results were PLK1 kinase inh 1.3, PLK1 PBD inh 52.2*, PTPN22 act 2.9, EphB4 ephrin blk -6.7, LYP inh 2 -5.3 and HIV Rev-RRE inh -1.1.
For CCCCn1c(NC(=O)c2ccccc2)c(C#N)c2nc3ccccc3nc21 the results were PLK1 kinase inh 3.0, PLK1 PBD inh 0.8, PTPN22 act -17.9, EphB4 ephrin blk 3.8, LYP inh 2 15.6 and HIV Rev-RRE inh 49.9*.
